Usually IC50 stands for the concentration that inhibits the measured activity by half. Read a low IC50 as higher potency.

Bounds are passed on as bounds.

Results on 76 molecules are retold here after ChEMBL document CHEMBL1128252, “Synthesis and anti-HIV-1 activity of 4,5,6,7-tetrahydro-5-methylimidazo [4,5,1-jk][1,4]benzodiazepin-2(1H)-one (TIBO) derivatives. 3” (J Med Chem, 1995).

In the first test the test system is MT4. The test is described as follows: Effective concentration of compound required to achieve 50% protection of MT-4 cells against the cytopathic effect of HIV-1 number of experiments = 6. The following applies: Homo sapiens. The format is functional, cell-based. In outline: (§1)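 MT-4 cells infected with HIV-1 and incubated with a range of compound concentrations. Viable cells were counted 5 days post-infection by MTT staining. IC50 is the concentration protecting 50% of cells from virus-induced cytopathic effect. Values are means over n assays, where n varies per compound.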
In turn, `C[C@@H]1CN(CC2CC2)Cc2cc(Cl)cc3[nH]c(=S)n1c23` gave an IC50 of 2.18 µM.

The next test relates to MT4. As to the kind of experiment: Effective concentration of compound required to achieve 50% protection of MT-4 cells against the cytopathic effect of HIV-1 number of experiments = 4. The test is classed as functional, cell-based. The following applies: Homo sapiens. In outline: as §1
The molecule `C=C(C)CN1Cc2cccc3[nH]c(=O)n(c23)CC1CC` (stereo not drawn) returned an IC50 of over 50 µM.
The same measure, in the same setting: then `CCCN1C(=O)c2cccc3nc(O)n(c23)CC1C` (stereo not drawn), with over 250 µM.

The subject of the next test is MT4. The test is described as follows: Effective concentration of compound required to achieve 50% protection of MT-4 cells against the cytopathic effect of HIV-1 number of experiments = 8. The format is functional, cell-based. The conditions noted are these: Homo sapiens. In outline:
as §1
In general terms: Cytopathic effects are the visible damage that an infection or toxin causes in cultured cells.
For `CC(C)=CCN1Cc2cccc3nc(O)n(c23)C[C@H]1C`, inhibition was half-maximal at 3.32 µM (IC50).
On to `CC(C)=CCN1C(C)Cn2c(=S)[nH]c3cccc(c32)C1C` (stereo not drawn), for which it took 0.042 µM to reach half-maximal inhibition (IC50).
On the same count and under the same terms, under `Oc1nc2cccc3c2n1CC1CCCCN1C3` (stereo not drawn) stands over 250 µM.

The test system of the next test is Human immunodeficiency virus 1. The test is described as follows: (§2) Effective concentration required to achieve 50% protection of MT-4 cells against the cytopathic effect of HIV-1. The test is classed as functional, organism-based, MT4. The conditions noted are these: Human immunodeficiency virus 1, MT4. The method, boiled down:
as §1
Regarding `CCCC1CNCc2cccc3nc(O)n1c23` (stereo not drawn), the IC50 was over 250 µM.
Still for that read-out and setting: then `CCCN1Cc2cccc3nc(O)n(c23)CC1=O`, with over 250 µM; and `CCCC1Cn2c(O)nc3cccc(c32)CN1` (stereo not drawn), with over 250 µM.
As for `CC(C)C1CNCc2cccc3nc(O)n1c23` (stereo not drawn), the IC50 is over 250 µM.
Same read-out and setting: under `C[C@@H]1Cn2c(O)nc3cc(Cl)cc(c32)CN1` stands over 250 µM.
Same read-out and setting: then `S=c1[nH]c2cccc3c2n1-c1ccccc1N(CC1CC1)C3`, with over 10 µM; and `CC(C)[C@H]1Cn2c(O)nc3cccc(c32)CN1`, with over 250 µM.
Regarding `CC(C)=CCN1Cc2cc(Cl)cc3[nH]c(=O)n(c23)C[C@H]1C`, the IC50 was found to be 0.18 µM.
Still for that read-out and setting: under `CCCC1CN(CCC)Cc2cccc3[nH]c(=O)n1c23` (stereo not drawn) stands over 180 µM; under `C=C(C)CN1Cc2cccc3[nH]c(=O)n(c23)C(CCC)C1` (stereo not drawn), 48.1 µM.
Still for that read-out and setting: then `C=C(C)CN1Cc2cccc3nc(O)n(c23)CC1CCC` (stereo not drawn), with over 10 µM; and `O=C1CCC2c3cc(Cl)cc4nc(S)n(c34)CCN12` (stereo not drawn), with over 250 µM; and `CC(C)=CCN1CCn2c(=S)[nH]c3ccc(Cl)c(c32)C1`, with 0.046 µM.
On the same count and under the same terms, then `CC(C)=CCN1CCn2c(=O)[nH]c3ccc(Cl)c(c32)C1C` (stereo not drawn), with 0.145 µM; and `CC(C)=CCN1Cc2cccc3[nH]c(=S)n(c23)C(C)C1C` (stereo not drawn), with 2.22 µM; and `CC(C)=CCN1CCn2c(=S)[nH]c3ccc(Cl)c(c32)C1C` (stereo not drawn), with 0.012 µM.
As for `CC(C)=CCN1CCn2c(=O)[nH]c3cccc(c32)C1C` (stereo not drawn), the IC50 is 12.1 µM.
`C=C(C)CN1Cc2cccc3[nH]c(=O)n(c23)C(C(C)C)C1` (stereo not drawn) came in with an IC50 of 12.6 µM.

Still in this test, the particulars now being: mt4.
Regarding `CC(C)=CCN1CC(C)n2c(S)nc3cccc(c32)C1C` (stereo in doubt; 1bg), the IC50 was 25.8 µM.
The same measure, in the same setting: under `CC(C)=CCN1CC(C)n2c(S)nc3cccc(c32)C1C` (stereo in doubt; 1bh) stands over 10 µM.

In a further test the test system is MT4. The test is described as follows: Effective concentration of compound required to achieve 50% protection of MT-4 cells against the cytopathic effect of HIV-1 number of experiments = 53. The following applies: Homo sapiens. The format is functional, cell-based. The method, boiled down: as §1
For `CC(C)=CCN1Cc2cc(Cl)cc3nc(S)n(c23)C[C@H]1C`, the midpoint of inhibition, the IC50, lay at 0.043 µM.

In the next test the test system is MT4. As to the kind of experiment: Effective concentration of compound required to achieve 50% protection of MT-4 cells against the cytopathic effect of HIV-1 number of experiments = 20. The format is functional, cell-based. The conditions noted are these: Homo sapiens. The method, boiled down:
as §1
`CC(C)=CCN1Cc2c(Cl)ccc3nc(S)n(c23)C[C@H]1C` returned an IC50 of 0.005 µM.

The next test concerns MT4. The test is described as follows: Effective concentration of compound required to achieve 50% protection of MT-4 cells against the cytopathic effect of HIV-1 number of experiments = 24. The conditions noted are these: Homo sapiens. The test is classed as functional, cell-based. In outline:
as §1
With `C=C(C)CN1Cc2cccc3[nH]c(=O)n(c23)CC1C` (stereo not drawn), the IC50 was found to be 34.7 µM.

In another test the test system is Human immunodeficiency virus 1. The description is as §2. The format is functional, organism-based. The conditions noted are these: Human immunodeficiency virus 1, MT4. The method, boiled down:
as §1
Consider `CC1Cn2c(O)nc3cccc(c32)CN1` (stereo not drawn), for which the IC50 was over 250 µM.
The same measure, in the same setting: then `C=C(C)CN1Cc2cccc3nc(S)n(c23)C[C@H]1C`, with 0.026 µM; and `CC(C)=CCN1Cc2cccc3nc(O)n(c23)C[C@@H]1C(C)C`, with over 10 µM.
Still for that read-out and setting: then `Oc1nc2cccc3c2n1CC(c1ccccc1)NC3` (stereo not drawn), with over 250 µM.
Still for that read-out and setting: then `C=C(C)CN1Cc2cccc3nc(O)n(c23)CC1c1ccccc1` (stereo not drawn), with over 10 µM; and `CCCN1Cc2cccc3[nH]c(=O)n(c23)C(C(C)C)C1` (stereo not drawn), with 73.3 µM; and `CCCN1CCn2c(=O)[nH]c3cccc(c32)C1C` (stereo not drawn), with over 83 µM.
Molecule `CC(C)=CCN1CCn2c(S)nc3cc(Cl)c4c(c32)C1CC4` (stereo not drawn) came in with an IC50 of over 2 µM.
With `CC(C)=CCN1[C@H](C)Cn2c(=S)[nH]c3cc(Cl)cc(c32)[C@H]1C`, the IC50 came to 0.48 µM.
The same measure, in the same setting: then `CCCN1Cc2cccc3nc(O)n(c23)C(c2ccccc2)C1` (stereo not drawn), with over 250 µM; and `CC(C)=CCN1CCn2c(S)nc3cc(Cl)cc(c32)C1CC(C)C` (stereo not drawn), with over 2 µM.
Same read-out and setting: then `CC(C)=CCN1Cc2cc(Cl)cc3nc(O)n(c23)C[C@@H]1C(C)C`, with over 10 µM; and `CC(C)=CCN1CCn2c(O)nc3cc(Cl)cc(c32)C1CC(C)C` (stereo not drawn), with over 2 µM.
On the same count and under the same terms, under `CC1(C)Cn2c(O)nc3cccc(c32)CN1` stands over 250 µM; under `CC(C)=CCN1[C@@H](C)Cn2c(S)nc3cc(Cl)cc(c32)[C@@H]1C`, over 10 µM; under `C/C=C1/CC2Cn3c(S)nc4cc(Cl)cc(c43)CN2C1` (stereo not drawn), 3.76 µM.
The molecule `C=C1CC2Cn3c(S)nc4cc(Cl)cc(c43)CN2C1` (stereo not drawn) came in with an IC50 of over 10 µM.
On the same count and under the same terms, under `Sc1nc2cc(Cl)cc3c2n1CCN1CCCC31` (stereo not drawn) stands over 2 µM; under `CC(C)=CCN1[C@H](C)Cn2c(=O)[nH]c3cc(Cl)cc(c32)[C@H]1C`, 0.23 µM.
As for `C=C(C)CN1Cc2cccc3nc(O)n(c23)C(c2ccccc2)C1` (stereo not drawn), the half-maximal inhibitory concentration (IC50) is over 250 µM.
`CC(C)C1Cn2c(O)nc3cccc(c32)CN1` (stereo not drawn) displayed an IC50 of over 250 µM.
Take `CC(C)=CCN1CCn2c(=S)[nH]c3cc(Cl)cc(c32)C1C` (stereo not drawn): the IC50 stood at 0.023 µM.
`CC(C)=CCN1Cc2cccc3nc(O)n(c23)C(C)C1C` (stereo not drawn) showed an IC50 of 56.7 µM.
Still for that read-out and setting: then `CC(C)=CCN1CCn2c(=O)[nH]c3cc(Cl)cc(c32)C1C` (stereo not drawn), with 0.16 µM; and `C=C(C)CN1Cc2cccc3[nH]c(=O)n(c23)CC1(C)C`, with 23.1 µM; and `CC1NCCn2c(O)nc3cccc1c32` (stereo not drawn), with over 250 µM.
Still for that read-out and setting: under `O=C1Nc2ccccc2-n2c(S)nc3cccc1c32` stands over 250 µM; under `CCCN1Cc2cc(Cl)cc3[nH]c(=S)n(c23)C(=O)C1C` (stereo not drawn), over 50 µM; under `CC(C)=CCN1Cc2cc(Cl)cc3nc(S)n(c23)C[C@H]1C(C)C`, over 10 µM.
The same measure, in the same setting: under `C[C@@H]1Cn2c(S)nc3cccc(c32)CN1CC1CC1` stands 0.06 µM.
For the molecule `Oc1nc2cccc3c2n1CC1CCCN1C3` (stereo not drawn), the IC50 was over 250 µM.
On the same count and under the same terms, under `Oc1nc2cccc3c2n1C(c1ccccc1)CNC3` (stereo not drawn) stands over 250 µM; under `CC(C)=CCN1CCn2c(S)nc3cccc(c32)C1c1ccccc1` (stereo not drawn), over 2 µM; under `CC(C)=CCN1C(C)Cn2c(=S)[nH]c3cccc(c32)C1C` (stereo not drawn), 1.15 µM.
On the same count and under the same terms, under `C=C(C)CN1Cc2cccc3nc(O)n(c23)C[C@@H]1C(C)C` stands over 10 µM.
Still for that read-out and setting: then `CC(C)=CCN1Cc2cccc3nc(S)n(c23)C[C@@H]1C(C)C`, with over 10 µM; and `C[C@@H]1Cn2c(S)nc3cc(Cl)cc(c32)CN1CC1CC1`, with 0.034 µM.
For `CC(C)=CCN1[C@@H](C)Cn2c(=O)[nH]c3cc(Cl)cc(c32)[C@@H]1C`, the IC50 was over 5 µM.
Still for that read-out and setting: under `CCC1Cn2c(O)nc3cccc(c32)CN1` (stereo not drawn) stands over 250 µM.
The same measure, in the same setting: then `S=c1[nH]c2cc(Cl)cc3c2n1CCN1CCCCC31` (stereo not drawn), with over 2 µM.
The same measure, in the same setting: then `C=C(C)CN1Cc2cc(Cl)cc3[nH]c(=S)n(c23)[C@@H](C)C1`, with 0.67 µM; and `CC1CNCc2cccc3nc(O)n1c23` (stereo not drawn), with over 250 µM; and `CC(C)[C@H]1Cn2c(O)nc3cc(Cl)cc(c32)CN1`, with over 10 µM.
On to `CCCN1CCn2c(=S)[nH]c3cccc(c32)C1C` (stereo not drawn), for which the IC50 stood at 2.43 µM.
On the same count and under the same terms, under `CC(C)=CCN1CCn2c(=S)[nH]c3cccc(c32)C1C` (stereo not drawn) stands 0.078 µM.
On the same count and under the same terms, under `CC(C)=CCN1Cc2cccc3[nH]c(=S)n(c23)C(C)C1C` (stereo not drawn) stands 14.3 µM; under `C=C(C)CN1Cc2cccc3[nH]c(=O)n(c23)C(C)C1` (stereo not drawn), 32.1 µM.
For the molecule `CC1C(C)n2c(S)nc3cccc(c32)CN1CC1CC1` (stereo not drawn), 13.4 µM corresponded to half-maximal inhibition (IC50).
Same read-out and setting: under `CC(C)=CCN1CCn2c(=S)[nH]c3cc(Cl)cc(c32)C1` stands 0.16 µM.
